Measured values: ChEMBL document CHEMBL1133353, “Structural analogues of some highly active non-competitive AMPA antagonists” (Bioorg Med Chem Lett, 2000)

Legend:
Mus musculus [1] = assay: Anticonvulsant activity of compound, administered perorally in mice was evaluated using maximal electroshock seizure model; format: functional; details: po
Method in brief: (§1)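 Mice were dosed orally 60 min before maximal electroshock, using 10 mice per dose at 3–4 doses. ED50 was calculated by the Litchfield–Wilcoxon method.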

Mus musculus [2] = assay: No behavioral change was observed after the peroral administration of compound in mice; format: functional
Gallus gallus [3] = species on record: Gallus gallus; assay: Compound was examined in vitro for inhibition of AMPA (5 uM) evoked spreading depression in isolated retina prepared from young chicken; format: functional
Method in brief: (§2)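 Each compound was first screened at 20 µM in 6 retina preparations. Below 40% inhibition was recorded as IC50 >20 µM, and 40–60% as ~20 µM. Above 60%, IC50 was determined from 3–5 concentrations with 6 retinas per concentration.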

Mus musculus [4] = assay: Muscle relaxant activity of compound, administered intraperitoneally in mice was evaluated using inclined screen test; format: functional; details: ip
Method in brief: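 Inclined screen test for muscle relaxation in mice, with compound given ip 30 min before testing; 10 mice per dose at 3–4 doses. ED50 was derived by the Litchfield–Wilcoxon method.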

Mus musculus [5] = assay: No behavioral change was observed after the intraperitoneal administration of compound in mice; format: functional
Mus musculus [6] = assay: Increase of spontaneous motor activity, ataxy, stereotypia, licking, muscle rigidity was observed after the peroral administration of compound in mice; format: functional
Mus musculus [7] = assay: Increase of spontaneous motor activity, ataxy, stereotypia, licking, muscle rigidity was observed after the intraperitoneal administration of compound in mice; format: functional
Mus musculus [8] = assay: Anticonvulsant activity of compound, administered perorally in mice was evaluated using maximal electroshock seizure model; values ranges from (40.5-54.7); format: functional; details: po; method in brief: as §1
Mus musculus [9] = assay: Loss of righting reflex was observed after the intraperitoneal administration of compound in mice; format: functional
Mus musculus [10] = assay: Anticonvulsant activity of compound, administered perorally in mice was evaluated using maximal metrazole seizure model; format: functional; details: po
Method in brief: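 Oral dosing in mice 60 min before 130 mg/kg metrazole ip, with lethality as the endpoint; 10 mice per dose at 3–4 doses. ED50 was obtained by the Litchfield–Wilcoxon method.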

Gallus gallus [11] = species on record: Gallus gallus; assay: Compound was examined in vitro for inhibition of kainate (5 uM) evoked spreading depression in isolated retina prepared from young chicken; format: functional; method in brief: as §2
Mus musculus [12] = assay: Loss of righting reflex was observed after the peroral administration of compound in mice; format: functional
Rattus norvegicus [13] = species on record: Rattus norvegicus; assay: (§3) Compound was tested for inhibition of whole cell current induced […]; format: functional
Method in brief: (§4)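 Patch-clamp whole-cell currents evoked by 5 µM AMPA; inhibition reported as IC50 or as percent inhibition at 5 µM compound.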

Mus musculus [14] = assay: Decrease of spontaneous motor activity, ataxy, mild muscle relaxation was observed after the peroral administration of compound in mice; format: functional
Mus musculus [15] = assay: Decrease of spontaneous motor activity, ataxy, mild muscle relaxation was observed after the intraperitoneal administration of compound in mice; format: functional
Mus musculus [16] = assay: Adynamia was observed after the intraperitoneal administration of compound in mice; format: functional
Mus musculus [17] = assay: Adynamia was observed after the peroral administration of compound in mice; format: functional
Rattus norvegicus [18] = species on record: Rattus norvegicus; assay: as §3; format: functional, cell-based; method in brief: as §4

| Structure (SMILES) | ED50 (Mus musculus [1]) [mg/kg] | IC50 (Gallus gallus [3]) [µM] | ED50 (Mus musculus [4]) [mg/kg] | Dose (Mus musculus [9]) [mg/kg] | ED50 (Mus musculus [10]) [mg/kg] | IC50 (Gallus gallus [11]) [µM] | Dose (Mus musculus [12]) [mg/kg] | other results |
| --- | --- | --- | --- | --- | --- | --- | --- | --- |
| CCCCC(=O)N1CC(C)c2cc3c(cc2C(c2ccc(N)cc2)=N1)OCO3 (stereo not drawn) | > 100 | > 20 | > 200 | – | – | – | – | Dose (Mus musculus [2]): 200 mg/kg; Dose (Mus musculus [5]): 100 mg/kg |
| CC1CNN=C(c2ccc(N)cc2)c2cc3c(cc21)OCO3 (stereo not drawn) | – | – | 100 | – | – | – | – | Dose (Mus musculus [6]): 200 mg/kg; Dose (Mus musculus [7]): 100 mg/kg; ED50 (Mus musculus [8]): 47.1 mg/kg |
| CNC(=O)N1CC(C)c2cc3c(cc2C(c2ccc(N)cc2)=N1)OCO3 (stereo not drawn) | 48.8 | 15.6 | 55.9 | 100 | 67.6 | 20 | 200 | Inhibition (Rattus norvegicus [13]): 52.7% |
| CC1CN(C(=O)C2CC2)N=C(c2ccc(N)cc2)c2cc3c(cc21)OCO3 (stereo not drawn) | > 100 | > 20 | > 200 | – | – | – | – | Dose (Mus musculus [2]): 200 mg/kg; Dose (Mus musculus [5]): 100 mg/kg |
| CC1CN(c2ccccn2)N=C(c2ccc(N)cc2)c2cc3c(cc21)OCO3 (stereo not drawn) | > 100 | > 20 | > 200 | – | – | – | – | Dose (Mus musculus [14]): 200 mg/kg; Dose (Mus musculus [15]): 100 mg/kg |
| CC(=O)N1CC(C)c2cc3c(cc2C(c2ccc(N)cc2)=N1)OCO3 (stereo not drawn) | 69.3 | 20 | 95.3 | – | 135 | 3.4 | – | Dose (Mus musculus [16]): 100 mg/kg; Dose (Mus musculus [17]): 200 mg/kg; Inhibition (Rattus norvegicus [13]): 54% |
| CC1=NN=C(c2ccc(N)cc2)c2cc3c(cc2C1)OCO3 [GYKI-52466] | 37.4 | 6.3 | – | 100 | 120 | 9.5 | 200 | IC50 (Rattus norvegicus [18]): 9.9 µM |
| CC(=O)N1N=C(c2ccc(N)cc2)c2cc3c(cc2C[C@H]1C)OCO3 [TALAMPANEL] | 8.6 | 1.7 | – | 100 | – | 2.6 | 200 | IC50 (Rattus norvegicus [18]): 2.5 µM |
